ChEMBL document CHEMBL5154634, “A Modular Synthetic Route Involving N-Aryl-2-nitrosoaniline Intermediates Leads to a New Series of 3-Substituted Halogenated Phenazine Antibacterial Agents” (J Med Chem, 2021)
Values after ≈ are worked out from the molar mass of the structure shown. Active and inactive are the calls of the source. No cut-off for these calls is given here.

What was measured:
Staphylococcus aureus [1] = assay: Antibacterial activity against methicillin-resistant Staphylococcus aureus BAA-1707 assessed as bacterial growth inhibition incubated for 16 hrs by broth microdilution susceptibility test; type: functional
Procedure, shortened: (§1)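 CLSI broth microdilution with 11 twofold dilutions (0.05–50 μM). About 10^5 cells per well from a log-phase culture. DMSO vehicle up to 0.5% v/v. At least three independent experiments.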

Enterococcus faecalis [2] = assay: Antibacterial activity against Enterococcus faecalis OG1RF ATCC 47077 assessed as bacterial growth inhibition incubated for 16 hrs by broth microdilution susceptibility test; type: functional
[3] = system: Mycobacterium tuberculosis; assay: Antibacterial activity against Mycobacterium tuberculosis H37Ra ATCC 25177 assessed as bacterial growth inhibition incubated for 7 days by absorbance based analysis; type: functional; details: H37Ra ATCC 25177, 168 h, time 7 day
Procedure, shortened: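 H37Ra grown 2 weeks in Middlebrook 7H9, then diluted to OD600 0.01. Compounds added in twofold dilutions, final 0.024–50 μM, with 0.5% DMSO and streptomycin as positive control. Incubated 7 days at 37 °C. MIC is the lowest concentration with no growth, with OD600 recorded. At least three independent experiments.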

[4] = system: Mycobacterium tuberculosis; assay: Antibacterial activity against Mycobacterium tuberculosis CDC1551 assessed as bacterial growth inhibition incubated for 5 days by luminescence based analysis; type: functional; details: CDC1551, 120 h, time 5 day
Procedure, shortened: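 Bioluminescent Mtb-lux CDC1551 reporter grown in Middlebrook 7H9 with 0.05% Tween 80, 10% OADC and kanamycin to OD600 0.4–0.8, then diluted to OD600 0.02. Added to twofold drug dilutions (0.003–200 μM). Incubated 5 days at 37 °C, 5% CO2. Luminescence read against 1% DMSO and 10 μM rifampicin controls to give % growth inhibition. MIC taken from a modified Gompertz fit.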

HeLa = assay: Cytotoxicity against human HeLa cells assessed as reduction in cell viability incubated for 24 hrs by LDH release assay; type: toxicity, cell-based
Procedure, shortened: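 HeLa cells in DMEM with 10% FBS, treated at 70–80% confluence with 25, 50 and 100 μM for 24 h. LDH in supernatant measured by 30 min reaction at room temperature, then stop solution and absorbance at 490 nm. Controls: 2% Triton X-100 (maximum), medium only, DMSO vehicle. Three independent experiments.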

J774 = assay: Cytotoxicity against mouse J774 cells assessed as reduction in cell viability […] by Alamar blue assay; type: toxicity, cell-based
HepG2 = assay: Cytotoxicity against human HepG2 cells assessed as reduction in cell viability […] by Alamar blue assay; type: toxicity, cell-based
Staphylococcus aureus [5] = assay: Bactericidal activity against methicillin-resistant Staphylococcus aureus BAA-1707 planktonic cells assessed as planktonic eradication incubated for 24 hrs followed by incubation for overnight in fresh medium by Calgary biofilm device assay; type: functional
Procedure, shortened: (§2)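 Calgary biofilm device. Biofilms grown 24 h at 37 °C in TSB with 0.5% glucose, then challenged 24 h with twofold compound dilutions. 20 μL of challenge medium transferred into fresh TSB with 0.5% glucose and incubated overnight at 37 °C. MBC is the concentration with no visible turbidity. At least three independent experiments.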

Staphylococcus aureus [6] = assay: Antibiofilm activity against methicillin-resistant Staphylococcus aureus BAA-44 biofilms assessed as biofilm eradication incubated for 24 hrs followed by incubation for 24 hrs in fresh medium by Calgary biofilm device assay; type: functional
Procedure, shortened: (§3)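 Calgary biofilm device. Mid-log culture diluted 1000-fold in TSB with 0.5% glucose; biofilms grown on pegs 24 h at 37 °C. Pegs washed and challenged with twofold compound dilutions for 24 h at 37 °C, then moved to fresh medium for 24 h. MBEC is the lowest concentration leaving wells non-turbid. At least three independent experiments.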

[7] = system: Staphylococcus epidermidis; assay: Bactericidal activity against methicillin-resistant Staphylococcus epidermidis ATCC 35984 planktonic cells assessed as planktonic eradication incubated for 24 hrs followed by incubation for overnight in fresh medium by Calgary biofilm device assay; type: functional; procedure, shortened: as §2
[8] = system: Staphylococcus epidermidis; assay: Antibiofilm activity against methicillin-resistant Staphylococcus epidermidis ATCC 35984 biofilms assessed as biofilm eradication incubated for 24 hrs followed by incubation for 24 hrs in fresh medium by Calgary biofilm device assay; type: functional; procedure, shortened: as §3
Enterococcus faecium [9] = assay: Bactericidal activity against methicillin-resistant vancomycin-resistant Enterococcus faecium ATCC 700221 planktonic cells assessed as planktonic eradication incubated for 24 hrs followed by incubation for overnight in fresh medium by Calgary biofilm device assay; type: functional; procedure, shortened: as §2
Enterococcus faecium [10] = assay: Antibiofilm activity against methicillin-resistant vancomycin-resistant Enterococcus faecium ATCC 700221 biofilms assessed as biofilm eradication incubated for 24 hrs followed by incubation for 24 hrs in fresh medium by Calgary biofilm device assay; type: functional; procedure, shortened: as §3
Enterococcus faecalis [11] = assay: Bactericidal activity against […] Enterococcus faecalis OG1RF ATCC 47077 planktonic cells assessed as planktonic eradication incubated for 24 hrs followed by incubation for overnight in fresh medium by Calgary biofilm device assay; type: functional
Procedure, shortened: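 Calgary biofilm device in BHI. Biofilms grown 24 h at 37 °C and challenged 24 h with twofold compound dilutions. Challenge medium subcultured 1:10 into fresh BHI overnight at 37 °C. MBC is the concentration with no turbidity. At least three independent experiments.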

Enterococcus faecalis [12] = assay: Antibiofilm activity against Enterococcus faecalis OG1RF ATCC 47077 biofilms assessed as biofilm eradication incubated for 24 hrs followed by incubation for 24 hrs in fresh medium by Calgary biofilm device assay; type: functional
Procedure, shortened: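 Calgary biofilm device. Biofilms grown 24 h at 37 °C in BHI from mid-log culture diluted 1000-fold. Pegs washed and then challenged 24 h with twofold serial dilutions. Pegs moved to fresh BHI for 24 h recovery. MBEC = lowest concentration leaving no turbidity; at least three independent experiments.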

Erythrocyte = assay: Hemolytic activity against human RBC at 200 uM measured after 1 hr; type: toxicity, cell-based
Procedure, shortened: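 2% hRBCs exposed to compound at 200 μM final, added from DMSO stock, for 1 h at 37 °C. Supernatant OD read at 405 nm. Hemolysis normalized between DMSO (0%) and Triton X (100%); three independent experiments.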

Staphylococcus aureus [13] = assay: Induction of iron starvation in methicillin-resistant Staphylococcus aureus BAA-1707 biofilms assessed as upregulation of sfaA gene expression at 1 uM incubated for 4 hrs by RT-qPCR analysis; type: functional
Procedure, shortened: (§4)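 MRSA BAA-1707 grown in TSB with 0.5% glucose to OD600 ~0.8–1.0, then biofilms formed 20 h at 37 °C statically in gelatin-coated 24-well plates. Biofilms treated 4 h at 37 °C with compound (1 μM or 1/10 MBEC) or DMSO vehicle. RNA extracted; only RIN ≥7 samples used. One-step SYBR RT-qPCR; ΔCT normalised to ptaA. Three independent experiments.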

Staphylococcus aureus [14] = assay: Induction of iron starvation in methicillin-resistant Staphylococcus aureus BAA-1707 biofilms assessed as upregulation of sfaA gene expression at 1/10XMBEC incubated for 4 hrs by RT-qPCR analysis; type: functional; procedure, shortened: as §4
Staphylococcus aureus [15] = assay: Induction of iron starvation in methicillin-resistant Staphylococcus aureus BAA-1707 biofilms assessed as upregulation of sbnC gene expression at 1 uM incubated for 4 hrs by RT-qPCR analysis; type: functional; procedure, shortened: as §4
Staphylococcus aureus [16] = assay: Induction of iron starvation in methicillin-resistant Staphylococcus aureus BAA-1707 biofilms assessed as upregulation of sbnC gene expression at 1/10XMBEC incubated for 4 hrs by RT-qPCR analysis; type: functional; procedure, shortened: as §4
Staphylococcus aureus [17] = assay: Induction of iron starvation in methicillin-resistant Staphylococcus aureus BAA-1707 biofilms assessed as upregulation of isdB gene expression at 1 uM incubated for 4 hrs by RT-qPCR analysis; type: functional; procedure, shortened: as §4
Staphylococcus aureus [18] = assay: Induction of iron starvation in methicillin-resistant Staphylococcus aureus BAA-1707 biofilms assessed as upregulation of isdB gene expression at 1/10XMBEC incubated for 4 hrs by RT-qPCR analysis; type: functional; procedure, shortened: as §4
Staphylococcus aureus [19] = assay: Induction of iron starvation in methicillin-resistant Staphylococcus aureus BAA-1707 biofilms assessed as upregulation of MW0695 gene expression at 1 uM incubated for 4 hrs by RT-qPCR analysis; type: functional; procedure, shortened: as §4
Staphylococcus aureus [20] = assay: Induction of iron starvation in methicillin-resistant Staphylococcus aureus BAA-1707 biofilms assessed as upregulation of MW0695 gene expression at 1/10XMBEC incubated for 4 hrs by RT-qPCR analysis; type: functional; procedure, shortened: as §4
[21] = Binding affinity to Fe2+ assessed as compound-Fe2+ complex formation by UV-vis spectroscopy
Staphylococcus aureus [22] = assay: Antibacterial activity against methicillin-resistant Staphylococcus aureus BAA-44 assessed as bacterial growth inhibition incubated for 16 hrs by broth microdilution susceptibility test; type: functional
Procedure, shortened: (§5)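 CLSI broth microdilution with 11 twofold dilutions (0.05–50 μM). Medium was LB for the staphylococci and BHI for VRE 700221. About 10^5 cells per well from a log-phase culture. […] DMSO vehicle up to 0.5% v/v. At least three independent experiments.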

[23] = system: Staphylococcus epidermidis; assay: Antibacterial activity against methicillin-resistant Staphylococcus epidermidis ATCC 35984 assessed as bacterial growth inhibition incubated for 16 hrs by broth microdilution susceptibility test; type: functional; procedure, shortened: as §1
Enterococcus faecium [24] = assay: Antibacterial activity against vancomycin-resistant Enterococcus faecium ATCC 700221 assessed as bacterial growth inhibition incubated for 16 hrs by broth microdilution susceptibility test; type: functional; procedure, shortened: as §5
[25] = system: Staphylococcus epidermidis; assay: Antibacterial activity against Staphylococcus epidermidis ATCC 12228 assessed as bacterial growth inhibition by broth microdilution method; type: functional

Oc1c(Br)c(Cl)c(Br)c2nc3ccccc3nc12
MIC (Staphylococcus aureus [1]): 0.15 µM (≈ 0.0583 µg/mL)
MIC (Enterococcus faecalis [2]): 3.13 µM (≈ 1.22 µg/mL)
MIC [3]: 6.25 µM (≈ 2.43 µg/mL)
MIC [4]: 4.37 µM (≈ 1.7 µg/mL)
IC50 (HeLa): > 100 µM
IC50 (J774): > 200 µM
IC50 (HepG2): > 200 µM
MBC (Staphylococcus aureus [5]): 50 µM (≈ 19.4 µg/mL)
MBEC (Staphylococcus aureus [6]): 75 µM
MBC [7]: 12.5 µM (≈ 4.86 µg/mL)
MBEC [8]: 25 µM
MBC (Enterococcus faecium [9]): 4.69 µM (≈ 1.82 µg/mL)
MBEC (Enterococcus faecium [10]): 2.35 µM
MBC (Enterococcus faecalis [11]): 75 µM (≈ 29.1 µg/mL)
MBEC (Enterococcus faecalis [12]): >200 µM
Activity (Erythrocyte): <= 1%
Activity (Staphylococcus aureus [13]): Active
Activity (Staphylococcus aureus [14]): Active
Activity (Staphylococcus aureus [15]): Active
Activity (Staphylococcus aureus [16]): Active
Activity (Staphylococcus aureus [17]): Active
Activity (Staphylococcus aureus [18]): Active
Activity (Staphylococcus aureus [19]): Active
Activity (Staphylococcus aureus [20]): Active
Activity [21]: Active

Oc1c(Br)ccc2nc3ccccc3nc12
MIC (Staphylococcus aureus [1]): 3.13 µM (≈ 0.861 µg/mL)
MIC (Staphylococcus aureus [22]): 3.13 µM (≈ 0.861 µg/mL)
MIC [23]: 3.13 µM (≈ 0.861 µg/mL)
MIC (Enterococcus faecium [24]): 6.25 µM (≈ 1.72 µg/mL)
MIC (Enterococcus faecalis [2]): 18.8 µM (≈ 5.17 µg/mL)
MIC [25]: 6.25 µM (≈ 1.72 µg/mL)
